# In ChEMBL document CHEMBL1144421, “Class II (IIa)-selective histone deacetylase inhibitors. 1. Synthesis and biological evaluation of novel (aryloxopropenyl)pyrrolyl hydroxyamides” (J Med Chem, 2005):
# What was measured:
# [1] = molecular target: T1, Histone deacetylase HD2 (Zea mays) (UniProt Q94F81); assay: Inhibitory activity against maize histone deacetylase 2 at 23.6 uM
# T1 sequence (whole entry): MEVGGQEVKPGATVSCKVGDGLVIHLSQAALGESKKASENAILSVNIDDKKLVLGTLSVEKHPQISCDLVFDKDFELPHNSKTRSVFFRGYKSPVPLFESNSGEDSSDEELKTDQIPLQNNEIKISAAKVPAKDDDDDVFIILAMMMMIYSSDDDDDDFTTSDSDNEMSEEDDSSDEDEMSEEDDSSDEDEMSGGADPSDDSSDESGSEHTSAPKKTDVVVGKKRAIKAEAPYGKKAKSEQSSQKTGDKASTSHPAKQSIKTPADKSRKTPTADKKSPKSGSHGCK
# Outline: (§1)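 Maize HD2 enzyme preincubated at 30 °C, then incubated 30 min with [³H]acetate-prelabeled chicken reticulocyte core histones (10 µL of 2 mg/mL) as substrate. Reaction stopped with 1 M HCl/0.4 M acetate. Released [³H]acetic acid was extracted into ethyl acetate and counted by liquid scintillation. Percent inhibition at one fixed concentration; means of at least three separate experiments. Blank solvent served as negative control.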
# [2] = Inhibitory concentration against maize histone deacetylase 1-B (class I HDAC)
# [3] = Inhibitory concentration against maize histone deacetylase 1-A (class IIa HDAC)
# Histone deacetylase HD2 = molecular target: T2, Histone deacetylase HD2 (Zea mays, UniProt Q94F81); assay: Inhibitory concentration against maize histone deacetylase 2
# T2 sequence (Q94F81 whole entry): T1 sequence (whole entry)
# Outline: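 Maize HD2 deacetylase assay using [³H]acetate-prelabeled chicken reticulocyte histones (2 mg/mL, 10 µL) at 30 °C for 30 min. Released tritiated acetic acid was extracted with ethyl acetate after HCl/acetate stop, then scintillation counted. IC50 from triple determinations, given as mean ± SD of at least three experiments.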
# [4] = Selectivity for class IIa HDACs as ratio of IC50 for maize histone deacetylase 1-B and 1-A
# Outline: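 Maize HD1-B (class I homologue) and HD1-A (class IIa homologue) were each assayed on [³H]acetate-prelabeled chicken reticulocyte histones for 30 min at 30 °C. Released [³H]acetate was extracted with ethyl acetate and scintillation counted. IC50s came from dilutions starting at 40 µM, at least three experiments. Selectivity = IC50(HD1-B)/IC50(HD1-A).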
# [5] = molecular target: T1, Histone deacetylase HD2 (Zea mays); assay: Inhibitory activity against maize histone deacetylase 2 at 23.7 uM; outline: as §1
# [6] = molecular target: T1, Histone deacetylase HD2 (Zea mays); assay: Inhibitory activity against maize histone deacetylase 2 at 23.3 uM; outline: as §1
# [7] = molecular target: T1, Histone deacetylase HD2 (Zea mays); assay: Inhibitory activity against maize histone deacetylase 2 at 24.5 uM; outline: as §1
# [8] = molecular target: T1, Histone deacetylase HD2 (Zea mays); assay: Inhibitory activity against maize histone deacetylase 2 at 20.2 uM; outline: as §1
# [9] = molecular target: T1, Histone deacetylase HD2 (Zea mays); assay: Inhibitory activity against maize histone deacetylase 2 at 25.2 uM; outline: as §1
# [10] = molecular target: T1, Histone deacetylase HD2 (Zea mays); assay: Inhibitory activity against maize histone deacetylase 2 at 20.6 uM; outline: as §1
# [11] = molecular target: T1, Histone deacetylase HD2 (Zea mays); conditions: 22.2 uM
# [12] = molecular target: T1, Histone deacetylase HD2 (Zea mays); assay: Inhibitory activity against maize histone deacetylase 2 at 20.5 uM; outline: as §1
# [13] = molecular target: T1, Histone deacetylase HD2 (Zea mays); assay: Inhibitory activity against maize histone deacetylase 2 at 40 uM; outline: as §1
# [14] = molecular target: T1, Histone deacetylase HD2 (Zea mays); assay: Inhibitory activity against maize histone deacetylase 2 at 26 uM; outline: as §1
# [15] = molecular target: T1, Histone deacetylase HD2 (Zea mays); assay: Inhibitory activity against maize histone deacetylase 2 at 24.8 uM; outline: as §1
# [16] = molecular target: T1, Histone deacetylase HD2 (Zea mays); assay: Inhibitory activity against maize histone deacetylase 2 at 21.1 uM; outline: as §1
SMILES,IC50 [2],IC50 [3],IC50 (Histone deacetylase HD2),SI [4],also measured
COc1cccc(C(=O)/C=C/c2cc(/C=C/C(=O)NO)n(C)c2)c1,600 nM,390 nM,540 nM,,inhibition [1]: 78.2%
CC(/C=C/C(=O)NO)=C\[C@@H](C)C(=O)c1ccc(N(C)C)cc1 [TRICHOSTATIN],0.4 nM,0.8 nM,,,
CC/C(=C\c1cc(/C=C/C(=O)NO)n(C)c1)C(=O)c1ccccc1,4500 nM,220 nM,420 nM,20.4,inhibition [5]: 93%
COc1ccccc1C(=O)/C=C/c1cc(/C=C/C(=O)NO)n(C)c1,170 nM,160 nM,250 nM,,inhibition [1]: 95.7%
Cn1cc(/C=C/C(=O)c2ccc(Cl)cc2)cc1/C=C/C(=O)NO,29400 nM,18600 nM,,,inhibition [6]: 45.5%
Cn1cc(/C=C/C(=O)c2ccccc2F)cc1/C=C/C(=O)NO,3400 nM,100 nM,7100 nM,34,inhibition [7]: 73.9%
Cn1cc(/C=C/C(=O)c2cccc(OC(F)(F)F)c2)cc1/C=C/C(=O)NO,298000 nM,90000 nM,176000 nM,3.3,inhibition [8]: 19.5%
Cn1cc(/C=C/C(=O)c2ccc3ccccc3c2)cc1/C=C/C(=O)NO,,40 nM,1800 nM,45,inhibition [9]: 62.9%
Cn1cc(/C=C/C(=O)c2ccc(-c3ccccc3)cc2)cc1/C=C/C(=O)NO,31800 nM,2200 nM,26500 nM,14.4,inhibition [10]: 34%
COc1ccc(C(=O)/C=C/c2cc(/C=C/C(=O)NO)n(C)c2)cc1,800 nM,790 nM,570 nM,,inhibition [1]: 74.2%
Cn1cc(/C=C/C(=O)c2cccc3ccccc23)cc1/C=C/C(=O)NO,330 nM,10 nM,200 nM,33,inhibition [11]: 92%
Cn1cc(/C=C/C(=O)c2cccc(Br)c2)cc1/C=C/C(=O)NO,1100 nM,1600 nM,2100 nM,,inhibition [12]: 76.8%
O=C(CCCCCCC(=O)Nc1ccc([C@H]2O[C@@H](CSc3nc(-c4ccccc4)c(-c4ccccc4)o3)C[C@@H](c3ccc(CO)cc3)O2)cc1)NO [TUBACIN],980 nM,450 nM,2000 nM,2.2,inhibition [13]: 92.9%
Cn1cc(/C=C/C(=O)c2ccccc2)cc1/C=C/C(=O)NO,260 nM,190 nM,,,inhibition [14]: 92.3%
Cc1cccc(C(=O)/C=C/c2cc(/C=C/C(=O)NO)n(C)c2)c1,2500 nM,170 nM,,14.7,inhibition [15]: 72%
Cn1cc(/C=C/C(=O)c2ccc(Br)cc2)cc1/C=C/C(=O)NO,24300 nM,20300 nM,28500 nM,,inhibition [12]: 41.7%
Cc1ccccc1C(=O)/C=C/c1cc(/C=C/C(=O)NO)n(C)c1,390 nM,60 nM,,6.5,inhibition [15]: 96%
Cn1cc(/C=C/C(=O)c2ccccc2Cl)cc1/C=C/C(=O)NO,1600 nM,50 nM,,32,inhibition [6]: 79.1%
Cn1cc(/C=C/C(=O)c2cccc(Cl)c2)cc1/C=C/C(=O)NO,31400 nM,440 nM,,71.4,inhibition [6]: 49%
Cn1cc(/C=C/C(=O)c2cccc(C(F)(F)F)c2)cc1/C=C/C(=O)NO,159000 nM,9300 nM,49000 nM,17.1,inhibition [16]: 46.1%
C/C(=C\c1cc(/C=C/C(=O)NO)n(C)c1)C(=O)c1ccccc1,570 nM,780 nM,680 nM,,inhibition [15]: 89.9%
Cn1cc(/C=C/C(=O)c2cccc(F)c2)cc1/C=C/C(=O)NO,38800 nM,220 nM,22000 nM,176,inhibition [7]: 56.5%
Cn1cc(/C=C/C(=O)c2ccc(F)cc2)cc1/C=C/C(=O)NO,24900 nM,15700 nM,35300 nM,,inhibition [7]: 33.2%
Cc1ccc(C(=O)/C=C/c2cc(/C=C/C(=O)NO)n(C)c2)cc1,4800 nM,500 nM,,9.6,inhibition [15]: 65%
Cn1cc(/C=C/C(=O)c2ccccc2Br)cc1/C=C/C(=O)NO,180 nM,210 nM,360 nM,,inhibition [12]: 92.4%
